An excerpt weighted towards active compounds, which were near 1.1% of everything screened.
Thrombin inh – thrombin (human) inhibition. alpha-thrombin, Boc-VPR-AMC fluorogenic substrate cleavage. inhibition, % at 5 µM. actives 0.26% (n = 220,000);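 active means inhibition at or above 40%; inactive means inhibition below 40%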;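 further: 0% = enzyme with no compound and 100% = wells without enzyme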
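Material: Human alpha-thrombin protein | Buffer or medium: pH 7.5 Tris-saline with Tween 20 | Reagent: Boc-VPR-AMC substrate, 15 µM final | Schedule: Reaction at ambient temperature | Detection: AMC fluorescence at 355 nm excitation and 460 nm emission | Evaluation: Percent inhibition scaled between no-compound controls and no-enzyme blanks | Controls: no-compound enzyme wells and no-enzyme blanks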
Furin inhibitor – human furin inhibition; P09958; purified furin, fluorogenic substrate cleavage; inhibition, % at 20 µM or 30 µM; actives 0.061% (n = 220,000); AID 463115; in the data active means inhibition above about 25%
FXIa inh 1536 – inhibitors of human coagulation factor XIa. actives 0.14% (n = 220,000). purified FXIa, Boc-Glu-Ala-Arg-AMC fluorogenic substrate. inhibition, % at 5 µM. AID 798. P03951;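 active means inhibition of at least 40%; inactive means inhibition below 40%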;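 further: fluorescence of freed AMC excited at 355 nm; 0% = enzyme without compound and 100% = no enzyme blank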
Biofilm kill mix – mixture kills Candida albicans biofilm cells; inhibition, % at 7.6 µM; C. albicans biofilm persisters + clotrimazole, fluorescence viability; primary screen in compound mixtures of four per well; AID 1242; actives 0.02% (n = 120,000);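 active means inhibition above 30.3% in the primary screen of four-compound pools, then above 30% when the compound was retested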;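 further: compounds exposed to preformed 24 h biofilms for 48 h; 0% = untreated biofilm control and 100% = clotrimazole plus chlorhexidine kill blank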
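Incubation: 24 h biofilm formation, then 48 h compound exposure, 37 °C | Material: C. albicans biofilms | Buffer or medium: RPMI/MOPS medium, pH 7.0 | Measured by: 2-h Alamar Blue fluorescence, 535/590 nm excitation/emission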
FXIIa inh 1536 – blocks human coagulation factor XIIa protease activity; purified FXIIa, Boc-QGR-AMC fluorogenic substrate, 2 h; inhibition, % at 5 µM; actives 0.3% (n = 220,000); AID 800; in the data active means inhibition above about 40%;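 further: 0% = enzyme with no compound and 100% = blank without enzyme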
KLK5 inh – inhibitors of human kallikrein 5. AID 873. Q9Y337. inhibition, % at 5 µM. actives 0.59% (n = 210,000). recombinant hK5, fluorogenic AMC substrate cleavage;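 active means inhibition of 40% or more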;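 further: 0% = enzyme controls without compound and 100% = no-enzyme blanks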
* hit, by the source's call; nt = not tested or not shown.

SMILES	Thrombin inh	Furin inhibitor	FXIa inh 1536	Biofilm kill mix	FXIIa inh 1536	KLK5 inh
CO/N=C(\N)c1nonc1N	16.9	-10.4	57.6*	21.6	24.8	21.9
CC1=C(C(=O)Nc2ccccc2)C(c2ccc(O)cc2)N2C(=O)CSC2=N1 (centres undefined)	42.5*	-1.9	6.5	nt	15.9	36.9
CC1=C(C)C(C)=C(C#N)C(=C(C#N)C#N)N1	-0.1	-3.6	1.8	11.9	2.6	1.2
Cc1ccc2nc(C)/c(=N\O)c(C)nc2c1	2.8	-19.5	2.8	nt	14.9	51.1*
COc1ccccc1CNC(=O)C(C)c1ccc([N+](=O)[O-])cc1 (centres undefined)	-3.6	-21.8	-1.6	-3.3	5.0	-2.7
O=C(CCc1ccccc1)n1nc(-c2ccccc2)nc1NCc1ccco1	14.4	-9.3	6.7	14.9	2.2	-6.8
CN(C)c1ccc(NC(=O)C2CCCN(S(=O)(=O)c3ccccc3)C2)cc1 (centres undefined)	-4.3	-23.2	4.3	6.9	7.2	-4.6
CC(C)(C)C(=O)CSc1ncnc2c1cnn2-c1ccccc1	-4.6	-3.2	42.6*	-2.0	18.5	24.0
CN(Cc1ccon1)C(=O)CC1C(=O)NCCN1CC1CCCCC1 (centres undefined)	-1.7	-10.6	60.0*	12.2	28.3	35.3
Cc1cc(C)c(NC(=S)NC(=O)c2ccc(-c3ccccc3)cc2)c(C)c1	9.1	-1.4	14.3	12.4	33.9	56.6*
CN(C)S(=O)(=O)N(CC(=O)Nc1ccccc1)c1ccccc1	1.9	-10.7	4.0	13.3	14.3	-5.0
COc1ccc(C(=O)ON=C2C=C(C)C(=O)C(C)=C2)cc1	3.1	-8.8	17.6	5.4	68.0*	8.7
Oc1ccc(-c2nc3ccccc3s2)cc1	41.9*	-26.0	-7.1	27.1	-1.0	-8.1
O=C1C=C(NNC(=O)c2cccnc2)CC(c2ccco2)C1 (centres undefined)	2.4	-15.6	-2.7	13.9	8.7	-0.4
CC(C)c1cc(C(=O)Nc2cccnc2)no1	13.8	-20.9	5.6	nt	21.4	44.7*
COc1ccc(-c2nnc(SCC(N)=O)n2N)cc1	4.7	-14.5	-0.1	nt	10.3	-5.7
O=C(CNCC1CCCO1)N1CCCc2ccccc21 (centres undefined)	15.2	-20.0	6.4	nt	8.6	51.8*
Cc1cc(C)c(NC(=O)c2ccoc2C)c(C)c1	12.3	-8.0	4.8	nt	18.9	61.3*
O=C(NCCNC(=O)c1cc(OCC(F)(F)F)ccc1OCC(F)(F)F)Nc1ccc(OC(F)(F)F)cc1	2.7	-11.5	8.2	nt	18.1	48.9*
Oc1ccc(-c2cccc(-c3ccc(O)cc3)n2)cc1	-5.7	-5.9	-8.6	nt	-2.0	46.7*
CC(=O)Nc1cccc(NC(=O)C2CCCN2C(=O)Nc2cccc(C)c2)c1 (centres undefined)	14.5	-26.5	11.9	nt	11.0	40.7*
CCN(CC)S(=O)(=O)c1cc(C)ccc1NC(=S)Nc1cccnc1	1.6	-33.8	4.8	15.8	11.5	2.2
O=S(=O)(c1ccc(F)cc1)N1CCN(c2ccc(-c3ccccc3)nn2)CC1	2.6	-19.5	4.6	2.6	4.8	5.3
COc1ccccc1C(=O)NNC(=O)c1ccc(Cl)cc1	-9.1	-10.9	-0.9	6.8	4.8	-4.6
COC(=O)c1ccc(COC(=O)CNS(=O)(=O)c2ccccc2)cc1	54.7*	-11.7	30.9	30.1	26.4	23.3
O=C(NCc1cccnc1)C(=O)C1C(=O)Nc2ccccc21 (centres undefined)	-3.4	-9.7	-2.4	13.5	1.7	40.9*
O=C(NCCCCc1ccccc1)c1ccc(Br)o1	-3.1	-18.1	3.8	10.3	12.2	-0.1
O=C(O)COc1ccc(F)cc1Br	-4.2	-8.1	4.8	20.8	6.2	-5.5
O=C(Oc1ccc(=O)n(-c2ccccc2)n1)c1ccc(F)cc1	6.2	-1.6	35.9	6.5	15.6	9.9
COc1ccc(C(=O)N/N=C/c2cc3ccccc3[nH]c2=O)cc1	33.9	-12.4	51.5*	15.1	60.0*	21.1

Screening results deposited in PubChem BioAssay by several laboratories.
